ChEMBL document CHEMBL4689842, “EUbOPEN Chemogenomics Library wave 1” (2021)
Values joined by “and” are separate entries in the source; they are usually repeats but may differ in a detail not shown here. Identical values can stand only once.

Legend:
Type in all cases: toxicity, cell-based
[1] = system: Fibroblast; assay: Multiplex assay against human fibroblast; conditions: 1 µM, compound concentration 1 uM
Procedure, shortened: (§1)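 On a CQ1 microscope at 37°C and 5% CO2, live cells were imaged after compound addition. They had been stained at seeding with Hoechst33342, BioTracker Green Microtubule Cytoskeleton Dye, MitoTracker Red and Annexin V Alexa Fluor 680. CellPathfinder machine-learning gating assigned cells to Hoechst high-intensity objects or normal cells, normal cells to healthy, pyknosed or fragmented nuclei, and pyknosed cells to mitotic or apoptotic. Tubulin, mitochondrial-mass and membrane-permeability phenotypes are per cents of healthy-nucleus cells.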

[2] = system: HEK-293T; assay: Multiplex assay against HEK293T; conditions: human, 1 µM, compound concentration 1 uM; procedure, shortened: as §1;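 as to Population Tubulin-Different-Phenotype (%): share of the cells with healthy nuclei that show this phenotype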
[3] = system: Fibroblast; assay: Incucyte cell viability with human fibroblast; conditions: 10 µM, compound concentration 10 uM; also: filed as whole numbers so only -1 and 0 and 1 occur
[4] = system: U2OS; assay: Incucyte cell viability with U2OS; conditions: human, 10 µM, compound concentration 10 uM; also: filed as whole numbers so only -1 and 0 and 1 occur
[5] = system: U2OS; assay: Multiplex assay against U2OS; conditions: human, 1 µM, compound concentration 1 uM; procedure, shortened: as §1
[6] = system: HEK-293T; assay: Incucyte cell viability with HEK293T; conditions: human, 10 µM, compound concentration 10 uM; also: filed as whole numbers so only -1 and 0 and 1 occur
[7] = 0 h, replicate number 1, timepoint 0 hours
[8] = 6 h, replicate number 1, timepoint 6 hours
[9] = 12 h, replicate number 1, timepoint 12 hours
[10] = 18 h, replicate number 1, timepoint 18 hours
[11] = 24 h, replicate number 1, timepoint 24 hours
[12] = 0 h, replicate number 2, timepoint 0 hours

CNC(=O)Nc1ccc2c(c1)CC[C@@]21OC(=O)N(CC(=O)N(Cc2ccc(F)cc2)[C@@H](C)C(F)(F)F)C1=O [A-485]
Population Apoptotic (%) ([1]; 12 h, replicate 1): 50% and 76%
Population Fragmented Nuclei (%) ([1]; 12 h, replicate 1): 17% and 24%
Population Healthy Nuclei (%) ([1]; 12 h, replicate 1): 59% and 61%
Population Hoechst High Intensity Objects (%) ([1]; 12 h, replicate 1): 8% and 9%
Population Mitotic Cells (%) ([1]; 12 h, replicate 1): 50% and 23%
Population Normal (%) ([1]; 12 h, replicate 1): 91% and 90%
Population Pyknosed Nuclei (%) ([1]; 12 h, replicate 1): 23% and 13%
Total Cell Count ([1]; 12 h, replicate 1): 243 and 214
Population Fragmented Nuclei (%) ([1]; 12 h, replicate 2): 53% and 66%
Population Healthy Nuclei (%) ([1]; 12 h, replicate 2): 39% and 24%
Population Hoechst High Intensity Objects (%) ([1]; 12 h, replicate 2): 37% and 49%
Population Membrane Permeable-Phenotype (%) ([1]; 12 h, replicate 2): 11% and 33%
Population Mitochondria Different-Phenotype (%) ([1]; 12 h, replicate 2): 17% and 25%
Population Normal (%) ([1]; 12 h, replicate 2): 62% and 50%
Population Pyknosed Nuclei (%) ([1]; 12 h, replicate 2): 6% and 10%
Population Tubulin-Different-Phenotype (%) ([1]; 12 h, replicate 2): 23% and 66%
Total Cell Count ([1]; 12 h, replicate 2): 69 and 99
Population Apoptotic (%) ([1]; 24 h, replicate 1): 73% and 48%
Population Fragmented Nuclei (%) ([1]; 24 h, replicate 1): 17% and 22%
Population Healthy Nuclei (%) ([1]; 24 h, replicate 1): 64% and 59%
Population Hoechst High Intensity Objects (%) ([1]; 24 h, replicate 1): 9% and 11%
Population Membrane Permeable-Phenotype (%) ([1]; 24 h, replicate 1): 17% and 11%
Population Mitotic Cells (%) ([1]; 24 h, replicate 1): 26% and 51%
Population Normal (%) ([1]; 24 h, replicate 1): 90% and 88%
Population Pyknosed Nuclei (%) ([1]; 24 h, replicate 1): 17%
Population Tubulin-Different-Phenotype (%) ([1]; 24 h, replicate 1): 9%
Total Cell Count ([1]; 24 h, replicate 1): 251 and 207
Population Apoptotic (%) ([1]; 24 h, replicate 2): 50%
Population Fragmented Nuclei (%) ([1]; 24 h, replicate 2): 51% and 62%
Population Healthy Nuclei (%) ([1]; 24 h, replicate 2): 37% and 29%
Population Hoechst High Intensity Objects (%) ([1]; 24 h, replicate 2): 39% and 51%
Population Mitochondria Different-Phenotype (%) ([1]; 24 h, replicate 2): 0% and 21%
Population Mitotic Cells (%) ([1]; 24 h, replicate 2): 50%
Population Normal (%) ([1]; 24 h, replicate 2): 60% and 48%
Population Pyknosed Nuclei (%) ([1]; 24 h, replicate 2): 10% and 8%
Population Tubulin-Different-Phenotype (%) ([1]; 24 h, replicate 2): 21% and 42%
Total Cell Count ([1]; 24 h, replicate 2): 61 and 99
Population Apoptotic (%) ([2]; 12 h, replicate 1): 15% and 30%
Population Fragmented Nuclei (%) ([2]; 12 h, replicate 1): 18% and 22%
Population Healthy Nuclei (%) ([2]; 12 h, replicate 1): 55% and 56%
Population Hoechst High Intensity Objects (%) ([2]; 12 h, replicate 1): 16% and 23%
Population Mitochondria Different-Phenotype (%) ([2]; 12 h, replicate 1): 8% and 7%
Population Mitotic Cells (%) ([2]; 12 h, replicate 1): 84% and 69%
Population Normal (%) ([2]; 12 h, replicate 1): 83% and 76%
Population Pyknosed Nuclei (%) ([2]; 12 h, replicate 1): 26% and 20%
Total Cell Count ([2]; 12 h, replicate 1): 630 and 586
Population Apoptotic (%) ([2]; 12 h, replicate 2): 6% and 12%
Population Fragmented Nuclei (%) ([2]; 12 h, replicate 2): 5% and 8%
Population Healthy Nuclei (%) ([2]; 12 h, replicate 2): 85% and 87%
Population Hoechst High Intensity Objects (%) ([2]; 12 h, replicate 2): 2%
Population Mitochondria Different-Phenotype (%) ([2]; 12 h, replicate 2): 20% and 9%
Population Mitotic Cells (%) ([2]; 12 h, replicate 2): 93% and 87%
Population Normal (%) ([2]; 12 h, replicate 2): 97%
Population Pyknosed Nuclei (%) ([2]; 12 h, replicate 2): 8% and 4%
Total Cell Count ([2]; 12 h, replicate 2): 1495 and 1775
Population Apoptotic (%) ([2]; 24 h, replicate 1): 21% and 25%
Population Fragmented Nuclei (%) ([2]; 24 h, replicate 1): 18%
Population Healthy Nuclei (%) ([2]; 24 h, replicate 1): 62% and 73%
Population Hoechst High Intensity Objects (%) ([2]; 24 h, replicate 1): 11% and 16%
Population Membrane Permeable-Phenotype (%) ([2]; 24 h, replicate 1): 14% and 9%
Population Mitochondria Different-Phenotype (%) ([2]; 24 h, replicate 1): 15% and 6%
Population Mitotic Cells (%) ([2]; 24 h, replicate 1): 78% and 74%
Population Normal (%) ([2]; 24 h, replicate 1): 88% and 83%
Population Pyknosed Nuclei (%) ([2]; 24 h, replicate 1): 18% and 8%
Population Tubulin-Different-Phenotype (%) ([2]; 24 h, replicate 1): 74%
Total Cell Count ([2]; 24 h, replicate 1): 539 and 610
Population Apoptotic (%) ([2]; 24 h, replicate 2): 10% and 4%
Population Fragmented Nuclei (%) ([2]; 24 h, replicate 2): 14% and 24%
Population Healthy Nuclei (%) ([2]; 24 h, replicate 2): 81% and 72%
Population Hoechst High Intensity Objects (%) ([2]; 24 h, replicate 2): 5% and 3%
Population Membrane Permeable-Phenotype (%) ([2]; 24 h, replicate 2): 16% and 10%
Population Mitotic Cells (%) ([2]; 24 h, replicate 2): 89% and 95%
Population Normal (%) ([2]; 24 h, replicate 2): 94% and 96%
Population Pyknosed Nuclei (%) ([2]; 24 h, replicate 2): 4% and 2%
Total Cell Count ([2]; 24 h, replicate 2): 1741 and 2832
Growth Rate [3, 7]: 0
Growth Rate [3, 8]: 0
Growth Rate [3, 9]: 0
Growth Rate ([3]; 12 h, replicate number 2, timepoint 12 hours): 1
Growth Rate [3, 10]: 0
Growth Rate [3, 11]: 1
Growth Rate ([3]; 24 h, replicate number 2, timepoint 24 hours): 0
Growth Rate [4, 7]: 1
Growth Rate [4, 12]: 0
Growth Rate [4, 8]: 0
Growth Rate [4, 9]: 1
Growth Rate [4, 10]: 1
Growth Rate [4, 11]: 1
Population Apoptotic (%) ([5]; 12 h, replicate 1): 30% and 62%
Population Fragmented Nuclei (%) ([5]; 12 h, replicate 1): 2% and 8%
Population Healthy Nuclei (%) ([5]; 12 h, replicate 1): 91% and 85%
Population Hoechst High Intensity Objects (%) ([5]; 12 h, replicate 1): 4%
Population Mitochondria Different-Phenotype (%) ([5]; 12 h, replicate 1): 14% and 16%
Population Mitotic Cells (%) ([5]; 12 h, replicate 1): 70% and 37%
Population Normal (%) ([5]; 12 h, replicate 1): 95%
Population Pyknosed Nuclei (%) ([5]; 12 h, replicate 1): 5% and 6%
Population Tubulin-Different-Phenotype (%) ([5]; 12 h, replicate 1): 58% and 20%
Total Cell Count ([5]; 12 h, replicate 1): 185 and 139
Population Apoptotic (%) ([5]; 12 h, replicate 2): 20% and 0%
Population Fragmented Nuclei (%) ([5]; 12 h, replicate 2): 10% and 7%
Population Healthy Nuclei (%) ([5]; 12 h, replicate 2): 76% and 88%
Population Hoechst High Intensity Objects (%) ([5]; 12 h, replicate 2): 6% and 8%
Population Mitochondria Different-Phenotype (%) ([5]; 12 h, replicate 2): 23% and 22%
Population Mitotic Cells (%) ([5]; 12 h, replicate 2): 80% and 100%
Population Normal (%) ([5]; 12 h, replicate 2): 93% and 91%
Population Pyknosed Nuclei (%) ([5]; 12 h, replicate 2): 12% and 4%
Total Cell Count ([5]; 12 h, replicate 2): 82 and 103
Population Fragmented Nuclei (%) ([5]; 24 h, replicate 1): 5% and 4%
Population Healthy Nuclei (%) ([5]; 24 h, replicate 1): 88% and 90%
Population Hoechst High Intensity Objects (%) ([5]; 24 h, replicate 1): 0% and 2%
Population Membrane Permeable-Phenotype (%) ([5]; 24 h, replicate 1): 24% and 13%
Population Mitochondria Different-Phenotype (%) ([5]; 24 h, replicate 1): 10% and 11%
Population Mitotic Cells (%) ([5]; 24 h, replicate 1): 93% and 66%
Population Normal (%) ([5]; 24 h, replicate 1): 99% and 97%
Population Pyknosed Nuclei (%) ([5]; 24 h, replicate 1): 6% and 4%
Population Tubulin-Different-Phenotype (%) ([5]; 24 h, replicate 1): 22% and 28%
Total Cell Count ([5]; 24 h, replicate 1): 230 and 188
Population Apoptotic (%) ([5]; 24 h, replicate 2): 35% and 66%
Population Fragmented Nuclei (%) ([5]; 24 h, replicate 2): 9% and 3%
Population Healthy Nuclei (%) ([5]; 24 h, replicate 2): 77% and 94%
Population Hoechst High Intensity Objects (%) ([5]; 24 h, replicate 2): 6% and 11%
Population Membrane Permeable-Phenotype (%) ([5]; 24 h, replicate 2): 14% and 11%
Population Mitochondria Different-Phenotype (%) ([5]; 24 h, replicate 2): 19% and 18%
Population Mitotic Cells (%) ([5]; 24 h, replicate 2): 64% and 33%
Population Normal (%) ([5]; 24 h, replicate 2): 93% and 88%
Population Tubulin-Different-Phenotype (%) ([5]; 24 h, replicate 2): 13% and 11%
Total Cell Count ([5]; 24 h, replicate 2): 114 and 147
Growth Rate [6, 7]: 0
Growth Rate [6, 12]: 1
Growth Rate [6, 8]: 0
Growth Rate [6, 9]: 0
Growth Rate [6, 10]: 0
Growth Rate [6, 11]: 0
